According to ChEMBL document CHEMBL1149168, “Discovery and evaluation of potent P1 aryl heterocycle-based thrombin inhibitors” (J Med Chem, 2004):

Tests used:
[1] = biological target: Prothrombin (Homo sapiens, UniProt P00734); experiment: Inhibitory potency against human thrombin
[2] = Ability to double the activated partial thromboplastin time (2x APTT) in human plasma; format: functional
[3] = Half-life of compound in dog following p.o. administration of 0.5 mg/kg; format: ADME, organism-based, Canis lupus familiaris; set-up: dose 0.5 mg/kg, route oral; conditions: in vivo, po
How it was run: (§1)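 Male beagle dogs (10–12 kg), fasted overnight, were given the inhibitor orally at the stated mg/kg as a solution or suspension in 0.5% methocel. Plasma was stored at –20 °C until HPLC analysis.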

[4] = Maximum plasma concentration of compound in dog following p.o. administration of 0.5 mg/kg; format: ADME, organism-based, Canis lupus familiaris; set-up: dose 0.5 mg/kg, route oral; conditions: po; how it was run: as §1
[5] = Maximum plasma concentration of compound in dog following p.o. administration of 1 mg/kg; format: ADME, organism-based, Canis lupus familiaris; set-up: dose 1 mg/kg, route oral; conditions: po; how it was run: as §1
[6] = Half-life of compound in dog following p.o. administration of 1 mg/kg; format: ADME, organism-based, Canis lupus familiaris; set-up: dose 1 mg/kg, route oral; conditions: in vivo, po; how it was run: as §1
[7] = Maximum plasma concentration of compound in dog following p.o. administration of 0.95 mg/kg; format: ADME, organism-based, Canis lupus familiaris; set-up: dose 0.95 mg/kg, route oral; conditions: po; how it was run: as §1
[8] = biological target: Coagulation factor X (Homo sapiens, UniProt P00742); experiment: Inhibitory potency of compound against human Coagulation factor Xa
Chain of Coagulation factor X (P00742 41-179 limits assumed): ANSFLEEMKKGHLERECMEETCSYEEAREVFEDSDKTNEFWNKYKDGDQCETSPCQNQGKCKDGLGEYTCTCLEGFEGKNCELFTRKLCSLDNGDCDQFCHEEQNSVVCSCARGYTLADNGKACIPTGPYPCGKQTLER
Chain of Coagulation factor X (P00742 235-488 limits assumed): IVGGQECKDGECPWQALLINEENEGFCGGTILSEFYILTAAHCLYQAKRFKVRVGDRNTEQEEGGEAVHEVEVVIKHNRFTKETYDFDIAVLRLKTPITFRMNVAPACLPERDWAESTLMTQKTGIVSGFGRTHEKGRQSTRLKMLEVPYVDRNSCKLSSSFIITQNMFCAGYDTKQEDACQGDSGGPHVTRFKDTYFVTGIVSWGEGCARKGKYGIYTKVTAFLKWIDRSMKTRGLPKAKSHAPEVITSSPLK

[9] = Half-life of compound in dog following p.o. administration of 0.95 mg/kg; format: ADME, organism-based, Canis lupus familiaris; set-up: dose 0.95 mg/kg, route oral; conditions: in vivo, po; how it was run: as §1
[10] = Oral bioavailability in dog; format: ADME, organism-based, Canis lupus familiaris; conditions: in vivo
[11] = Half life of compound in dog following oral administration; format: ADME, organism-based, Canis lupus familiaris; conditions: in vivo; how it was run: as §1
[12] = Maximum plasma concentration of compound in dog following p.o. administration of 0.9 mg/kg; format: ADME, organism-based, Canis lupus familiaris; set-up: dose 0.9 mg/kg, route oral; conditions: po; how it was run: as §1
[13] = Half-life of compound in dog following p.o. administration of 0.9 mg/kg; format: ADME, organism-based, Canis lupus familiaris; set-up: dose 0.9 mg/kg, route oral; conditions: in vivo, po; how it was run: as §1
[14] = species on record: Canis familiaris; experiment: Half life of compound in dog was determined; format: ADME, organism-based, Canis lupus familiaris; conditions: in vivo
[15] = Oral bioavailability of compound in rat; format: ADME, organism-based; conditions: in vivo
[16] = Oral bioavailability of compound in rhesus macaques; format: ADME, organism-based, Macaca mulatta; conditions: rhesus monkey, in vivo

Structure (SMILES)	Ki [1] [nM]	2x APTT [2] [µM]	further results
Cc1ccc(NS(=O)(=O)Cc2ccccc2)c(=O)n1CC(=O)NCc1cc(Cl)ccc1-n1cncn1	0.16	0.36	
N[C@H](Cc1ccccc1)C(=O)N1CCC[C@H]1CC(=O)NCc1ccccc1-n1cncn1	1.06		
O=C(Cn1ccnc(NCC(F)(F)c2ccccn2)c1=O)NCc1ccccc1-n1cncn1	16	2.06	
O=C(Cn1ccnc(NCC(F)(F)c2cccc[n+]2[O-])c1=O)NCc1cc(Cl)ccc1-n1cncn1	0.085	0.26	
O=C(Cn1c(Cl)cnc(NCC(F)(F)c2ccccn2)c1=O)NCc1cccc(Cl)c1	0.44	0.79	
O=C(Cn1c(Cl)cnc(NCC(F)(F)c2ccccn2)c1=O)NCc1ncccc1-n1cnnn1	0.14	0.25	
O=C(Cn1c(Cl)cnc(NCC(F)(F)c2ccccn2)c1=O)NCc1ccccc1-n1ccnc1	6.3	1.29	
O=C(Cn1c(Cl)cnc(NCC(F)(F)c2cccc[n+]2[O-])c1=O)NCc1ccccc1-n1cnnn1	0.05	0.2	
O=C(Cn1c(Cl)cnc(NCC(F)(F)c2ccccn2)c1=O)NCc1ccccc1-c1nnn[nH]1	940		
O=C(Cn1c(Cl)cnc(NCC(F)(F)c2ccccn2)c1=O)NCc1ccccc1-n1cncn1	0.45	0.23	half-life [3]: 3.5 h; Cmax [4]: 1130 nM
Cn1nnnc1-c1ccccc1CNC(=O)Cn1c(Cl)cnc(NCC(F)(F)c2ccccn2)c1=O	1.2	0.34	
N[C@H](Cc1ccccc1)C(=O)N1CCC[C@H]1CC(=O)NCc1cc(Cl)ccc1-n1cnnn1	0.33	0.23	
O=C(Cn1c(Cl)cnc(NCC(F)(F)c2cccc[n+]2[O-])c1=O)NCc1ccccc1-n1cncn1	0.21	0.29	Cmax [5]: 860 nM; half-life [6]: 1.4 h
O=C(Cn1ccnc(NCC(F)(F)c2cccc[n+]2[O-])c1=O)NCc1ccccc1-n1cncn1	7.2	0.98	
O=C(Cn1ccnc(NCC(F)(F)c2ccccn2)c1=O)NCc1cc(Cl)ccc1-n1cnnn1	0.033	0.2	Cmax [7]: 1310 nM; Ki [8]: 10 nM; half-life [9]: 2 h
O=C(Cn1c(Cl)cnc(NCC(F)(F)c2cccc[n+]2[O-])c1=O)NCc1cc(Cl)ccc1-n1cnnn1		0.13	
O=C(Cn1c(Cl)cnc(NCC(F)(F)c2ccccn2)c1=O)NCc1ccccc1-c1c[nH]cn1	4.2	1.83	
N[C@@H](C(=O)N1CCC[C@H]1C(=O)NCc1cc(Cl)ccc1Cl)C(c1ccccc1)c1ccccc1	3		bioavailability [10]: 45%; half-life [11]: 1.67 h
Cc1ccc(NS(=O)(=O)Cc2ccccc2)c(=O)n1CC(=O)NCc1ccccc1-n1cncn1	7.3	1.06	
N[C@H](Cc1ccccn1)C(=O)N1CCC[C@H]1CC(=O)NCc1ccccc1-n1cncn1	2	0.39	
O=C(Cn1c(Cl)cnc(NCC(F)(F)c2ccccn2)c1=O)NCc1ccccc1-n1cnnn1	0.096	0.22	

Structure (SMILES)	Ki [1] [nM]	2x APTT [2] [µM]	further results
O=C(Cn1c(Cl)cnc(NCC(F)(F)c2ccccn2)c1=O)NCc1ncccc1-n1cncn1	0.66	0.33	
Cc1ccc(NS(=O)(=O)Cc2ccccc2)c(=O)n1CC(=O)NCc1cc(Cl)ccc1-n1cnnn1	0.018	0.23	Ki [8]: 11 nM
O=C(Cn1c(Cl)cnc(NCC(F)(F)c2ccccn2)c1=O)NCc1cc(Cl)ccc1-n1cncn1	< 0.01	0.17	
O=C(Cn1c(Cl)cnc(NCC(F)(F)c2ccccn2)c1=O)NCc1ccccc1	12	2.68	
Cn1nnc(-c2ccccc2CNC(=O)Cn2c(Cl)cnc(NCC(F)(F)c3ccccn3)c2=O)n1	5.8	1.72	
Cc1ccc(-n2cncn2)c(CNC(=O)CN2C=CN=C(NCC(F)(F)c3ccccn3)C2)c1	0.24	0.33	Cmax [12]: 1040 nM; half-life [13]: 1.2 h
O=C(Cn1c(Cl)cnc(NCC(F)(F)c2ccccn2)c1=O)NCc1ccccc1-n1cnnc1	3.5	0.52	
O=C(Cn1c(Cl)cnc(NCC(F)(F)c2ccccn2)c1=O)NCc1ccccc1-c1csnn1	0.84	0.6	
O=C(Cn1c(Cl)cnc(NCC(F)(F)c2ccccn2)c1=O)NCc1ccccc1-c1cc[nH]n1	5.6	2.08	
N[C@H](Cc1ccccn1)C(=O)N1CCC[C@H]1CC(=O)NCc1cc(Cl)ccc1-n1cnnn1	0.4	0.2	
O=C(Cn1c(Cl)cnc(NCC(F)(F)c2ccccn2)c1=O)NCc1ccccc1-c1ncc[nH]1	7.2	2.88	
O=C(Cn1c(Cl)cnc(NCC(F)(F)c2ccccn2)c1=O)NCc1cc(Cl)ccc1-n1cnnn1	0.0015	0.18	
O=C(Cn1c(Cl)cnc(NCC(F)(F)c2ccccn2)c1=O)NCc1ccccc1-n1cccn1	6.9	1.9	
Cc1ccc(NS(=O)(=O)Cc2ccccc2)c(=O)n1CC(=O)NCc1ccccc1-n1cnnn1	1.4	0.37	
O=C(Cn1ccnc(NCC(F)(F)c2ccccn2)c1=O)NCc1ccccc1-n1cnnn1	2.7	0.52	
O=C(Cn1ccnc(NCC(F)(F)c2cccc[n+]2[O-])c1=O)NCc1cc(Cl)ccc1-n1cnnn1	0.013	0.12	Ki [8]: 5 nM
O=C(Cn1c(Cl)cnc(NCC(F)(F)c2cccc[n+]2[O-])c1=O)NCc1cc(Cl)ccc1-n1cncn1	< 0.01	0.2	
O=C(Cn1ccnc(NCC(F)(F)c2cccc[n+]2[O-])c1=O)NCc1ccccc1-n1cnnn1	1.1	0.42	Ki [8]: 370 nM
O=C(Cn1c(Cl)cnc(NCC(F)(F)c2ccccn2)c1=O)NCc1ncccc1F [DPOC-4088]			T1/2 [14]: 4.5 h
Cc1nc(N)ccc1CNC(=O)Cn1c(C)cnc(NCCc2ccccc2)c1=O [L-375378]			bioavailability [10]: 91%; bioavailability [15]: 42%; bioavailability [16]: 60%
